# Laboratory results published in ChEMBL document CHEMBL1137627, “Hit generation and exploration: imidazo[4,5-b]pyridine derivatives as inhibitors of Aurora kinases” (Bioorg Med Chem Lett, 2007).
# Calls of active or inactive are those of the source. The rule behind the calls is not given here.
# Key:
# [1] = target: T1, Aurora kinase A (Homo sapiens) (UniProt O14965); assay: Inhibition of aurora A kinase at 100 uM
# T1 sequence (whole entry): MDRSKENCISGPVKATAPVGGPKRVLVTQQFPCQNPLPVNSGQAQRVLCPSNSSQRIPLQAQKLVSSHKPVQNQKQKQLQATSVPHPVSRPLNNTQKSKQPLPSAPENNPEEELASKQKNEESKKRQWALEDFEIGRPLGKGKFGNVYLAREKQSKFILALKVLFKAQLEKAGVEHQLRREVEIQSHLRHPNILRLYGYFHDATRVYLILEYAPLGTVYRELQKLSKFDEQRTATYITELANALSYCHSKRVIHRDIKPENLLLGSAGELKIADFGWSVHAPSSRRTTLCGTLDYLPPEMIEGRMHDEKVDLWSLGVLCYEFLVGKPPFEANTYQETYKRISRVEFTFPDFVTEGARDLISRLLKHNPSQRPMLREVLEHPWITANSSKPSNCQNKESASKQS
# Method in brief: (§1)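 Aurora-A kinase activity measured by Flashplate or Filterplate assay at 20 µM ATP. Samples run in triplicate and mean reported; some IC50 values are the mean of independent determinations.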
# Aurora kinase A = target: T2, Aurora kinase A (Homo sapiens, UniProt O14965); assay: Inhibition of aurora A kinase; method in brief: as §1
# T2 sequence (O14965 whole entry): T1 sequence (whole entry)
# [2] = target: T1, Aurora kinase A (Homo sapiens); assay: Inhibition of aurora A kinase at 10 uM; method in brief: as §1
# Cytochrome P450 2A6 = target: T3, Cytochrome P450 2A6 (Homo sapiens, UniProt P11509); assay: Inhibition of human CYP2A6 after 10 mins; format: ADME
# T3 sequence (P11509 whole entry): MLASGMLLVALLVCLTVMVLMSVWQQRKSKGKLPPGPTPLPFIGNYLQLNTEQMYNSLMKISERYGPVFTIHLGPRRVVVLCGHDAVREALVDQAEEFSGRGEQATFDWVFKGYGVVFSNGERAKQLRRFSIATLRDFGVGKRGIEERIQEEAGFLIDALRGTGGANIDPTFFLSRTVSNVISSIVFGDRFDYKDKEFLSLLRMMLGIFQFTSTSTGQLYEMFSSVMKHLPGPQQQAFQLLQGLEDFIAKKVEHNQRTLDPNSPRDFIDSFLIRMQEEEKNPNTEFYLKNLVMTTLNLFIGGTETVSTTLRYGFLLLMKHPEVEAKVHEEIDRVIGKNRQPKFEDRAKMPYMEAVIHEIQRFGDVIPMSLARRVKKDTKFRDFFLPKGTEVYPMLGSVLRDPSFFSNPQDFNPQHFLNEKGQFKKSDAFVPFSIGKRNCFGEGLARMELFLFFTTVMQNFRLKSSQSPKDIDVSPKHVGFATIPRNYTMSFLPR
# Method in brief: (§2)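 Inhibition of CYP isozymes assayed in pooled human liver microsomes from 50 individuals. Microsomal protein 0.5 mg/ml, 10 min incubation. Mephenytoin served as the CYP2C19 substrate. Metabolites were detected by LC–MS–MS with positive electrospray ionisation.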
# Cytochrome P450 2D6 = Cytochrome P450 2D6 (Homo sapiens, UniProt P10635); assay: Inhibition of human CYP2D6 after 10 mins; format: ADME; method in brief: as §2
# Chain of Cytochrome P450 2D6 (P10635 whole entry): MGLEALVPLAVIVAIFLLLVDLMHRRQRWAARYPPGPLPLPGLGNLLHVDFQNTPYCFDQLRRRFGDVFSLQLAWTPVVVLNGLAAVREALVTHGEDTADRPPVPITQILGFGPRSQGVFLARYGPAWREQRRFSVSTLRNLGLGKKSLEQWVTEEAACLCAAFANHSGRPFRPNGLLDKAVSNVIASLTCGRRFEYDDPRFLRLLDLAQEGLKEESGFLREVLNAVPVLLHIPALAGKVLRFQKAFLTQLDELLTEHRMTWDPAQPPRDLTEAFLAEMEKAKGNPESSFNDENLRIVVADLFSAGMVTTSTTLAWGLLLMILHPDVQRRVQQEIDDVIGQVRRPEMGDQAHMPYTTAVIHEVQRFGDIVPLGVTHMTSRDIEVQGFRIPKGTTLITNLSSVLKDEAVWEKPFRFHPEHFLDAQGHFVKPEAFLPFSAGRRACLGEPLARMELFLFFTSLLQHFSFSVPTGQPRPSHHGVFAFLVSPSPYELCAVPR
# Aurora kinase C = target: T4, Aurora kinase C (Homo sapiens, UniProt Q9UQB9); assay: Inhibition of recombinant aurora C kinase
# T4 sequence (Q9UQB9 whole entry): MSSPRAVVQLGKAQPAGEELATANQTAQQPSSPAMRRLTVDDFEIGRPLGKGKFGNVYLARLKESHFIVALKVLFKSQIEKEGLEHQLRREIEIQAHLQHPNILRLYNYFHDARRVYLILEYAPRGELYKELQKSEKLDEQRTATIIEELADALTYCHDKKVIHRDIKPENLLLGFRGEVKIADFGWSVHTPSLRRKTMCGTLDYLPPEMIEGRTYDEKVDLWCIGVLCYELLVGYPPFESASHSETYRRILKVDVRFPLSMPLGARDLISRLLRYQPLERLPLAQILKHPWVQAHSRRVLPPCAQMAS
# Method in brief: (§3)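 Purified recombinant Aurora kinase; IC50 determined by either a Flashplate or a Filterplate assay, with ATP in the assay at 20.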
# Cytochrome P450 2C9 = Cytochrome P450 2C9 (Homo sapiens, UniProt P11712); assay: Inhibition of human CYP2C9 after 10 mins; format: ADME; method in brief: as §2
# Chain of Cytochrome P450 2C9 (P11712 whole entry): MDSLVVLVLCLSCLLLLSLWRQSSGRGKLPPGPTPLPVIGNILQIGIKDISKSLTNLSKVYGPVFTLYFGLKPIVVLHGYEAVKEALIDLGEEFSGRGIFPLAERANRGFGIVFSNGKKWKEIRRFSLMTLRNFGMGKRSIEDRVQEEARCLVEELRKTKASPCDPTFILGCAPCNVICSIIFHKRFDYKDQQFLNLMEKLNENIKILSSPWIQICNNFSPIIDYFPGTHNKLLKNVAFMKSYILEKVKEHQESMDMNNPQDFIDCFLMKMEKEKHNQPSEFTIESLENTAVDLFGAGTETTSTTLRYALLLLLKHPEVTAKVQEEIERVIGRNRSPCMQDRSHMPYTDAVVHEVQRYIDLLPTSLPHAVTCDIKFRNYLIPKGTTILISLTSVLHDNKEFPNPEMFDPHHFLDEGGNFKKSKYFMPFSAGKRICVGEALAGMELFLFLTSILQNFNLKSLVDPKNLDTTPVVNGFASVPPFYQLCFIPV
# HeLa = assay: Antiproliferative activity against HeLa cells; format: functional; conditions: Homo sapiens
# Cytochrome P450 1A2 = target: T5, Cytochrome P450 1A2 (Homo sapiens, UniProt P05177); assay: Inhibition of human CYP1A2 after 10 mins; format: ADME; method in brief: as §2
# T5 sequence (P05177 whole entry): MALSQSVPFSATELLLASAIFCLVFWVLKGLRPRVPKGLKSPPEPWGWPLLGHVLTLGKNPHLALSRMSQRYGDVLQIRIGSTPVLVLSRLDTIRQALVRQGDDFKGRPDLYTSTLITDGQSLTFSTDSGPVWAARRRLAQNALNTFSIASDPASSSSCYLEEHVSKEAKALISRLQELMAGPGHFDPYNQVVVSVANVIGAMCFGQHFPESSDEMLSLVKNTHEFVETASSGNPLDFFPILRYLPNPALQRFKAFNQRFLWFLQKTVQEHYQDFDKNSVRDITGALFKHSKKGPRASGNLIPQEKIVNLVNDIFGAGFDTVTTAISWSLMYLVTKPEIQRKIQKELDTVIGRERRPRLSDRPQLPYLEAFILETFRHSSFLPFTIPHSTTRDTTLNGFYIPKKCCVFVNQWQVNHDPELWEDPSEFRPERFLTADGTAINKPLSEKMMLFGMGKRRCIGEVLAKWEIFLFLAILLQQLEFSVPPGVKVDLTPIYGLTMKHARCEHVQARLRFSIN
# Cytochrome P450 2C19 = Cytochrome P450 2C19 (Homo sapiens, UniProt P33261); assay: Inhibition of human CYP2C19 after 10 mins; format: ADME; method in brief: as §2
# Chain of Cytochrome P450 2C19 (P33261 whole entry): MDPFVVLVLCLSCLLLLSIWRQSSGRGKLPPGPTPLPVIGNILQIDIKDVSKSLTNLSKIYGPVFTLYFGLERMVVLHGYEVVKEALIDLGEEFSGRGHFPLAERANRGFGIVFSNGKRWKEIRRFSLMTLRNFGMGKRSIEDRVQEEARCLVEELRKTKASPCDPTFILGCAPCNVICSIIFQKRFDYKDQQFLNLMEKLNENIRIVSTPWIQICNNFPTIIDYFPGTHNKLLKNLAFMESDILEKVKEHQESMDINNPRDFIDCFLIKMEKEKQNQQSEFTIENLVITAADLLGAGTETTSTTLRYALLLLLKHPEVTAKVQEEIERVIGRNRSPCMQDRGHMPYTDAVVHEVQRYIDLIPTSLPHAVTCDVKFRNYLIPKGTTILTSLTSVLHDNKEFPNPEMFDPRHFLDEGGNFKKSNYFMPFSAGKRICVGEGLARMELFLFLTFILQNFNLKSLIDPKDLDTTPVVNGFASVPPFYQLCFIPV
# [3] = Metabolic stability in mouse liver microsomes after 30 mins; format: ADME, Microsome; conditions: read-out: Stability
# Method in brief: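 Compound incubated 30 min with mouse liver microsomes. Percent of parent compound remaining was reported.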
# HCT-116 = assay: Antiproliferative activity against HCT116 cells; format: functional; conditions: Homo sapiens
# Aurora kinase B = Aurora kinase B (Homo sapiens, UniProt Q96GD4); assay: Inhibition of recombinant aurora B kinase; method in brief: as §3
# Chain of Aurora kinase B (Q96GD4 whole entry): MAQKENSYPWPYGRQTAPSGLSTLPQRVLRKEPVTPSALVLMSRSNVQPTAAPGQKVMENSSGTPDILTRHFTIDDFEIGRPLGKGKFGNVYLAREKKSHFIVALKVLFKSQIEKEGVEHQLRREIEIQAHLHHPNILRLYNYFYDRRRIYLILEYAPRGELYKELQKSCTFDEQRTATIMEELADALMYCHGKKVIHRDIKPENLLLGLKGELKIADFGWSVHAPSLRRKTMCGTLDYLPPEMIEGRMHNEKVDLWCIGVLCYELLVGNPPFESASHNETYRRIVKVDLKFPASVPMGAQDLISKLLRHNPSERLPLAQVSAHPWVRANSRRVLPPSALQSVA
SMILES,IC50 (Aurora kinase A) [µM],also measured
COc1cc2ncnc(N3CCN(CCn4ccnc4)CC3)c2cc1OC,,Activity [1]: inactive
CN(C)c1ccc(-c2nc3cc(Cl)cnc3[nH]2)cc1,0.57,
CN(C)c1cccc(-c2nc3cccnc3[nH]2)c1,10,
CN(C)c1ccc(-c2nc3cc(-c4cccs4)cnc3[nH]2)cc1,,inhibition [2]: 34%
CN(C)c1ccccc1-c1nc2cccnc2[nH]1,,inhibition [2]: 20%
CN(C)c1ccc(-c2nc3cc(-c4ccc5c(c4)OCO5)cnc3[nH]2)cc1,,inhibition [1]: 33%
COc1cc2ncnc(N3CCN(CC(=O)OC(C)(C)C)CC3)c2cc1OC,,Activity [1]: inactive
Cc1cnc2[nH]c(-c3ccc(N(C)C)cc3)nc2c1,6.9,
COc1cc2ncnc(N3CCN(CC(=O)N(C)c4ccccc4)CC3)c2cc1OC,16.5,
CN(C)c1ccc(-c2nc3ccccc3[nH]2)cc1,,inhibition [1]: 8%
COc1cc2ncnc(N3CCN(c4ncccn4)CC3)c2cc1OC,,Activity [1]: inactive
CN(C)c1ccc(-c2nc3cc[nH]cc-3n2)cc1,12.5,inhibition [2]: 35%
CN(C)c1ccc(-c2nc3cc(C(F)(F)F)cnc3[nH]2)cc1,0.74,
COc1cc2ncnc(N3CCN(c4cnccn4)CC3)c2cc1OC,,Activity [1]: inactive
CN(C)c1ccc(-c2nc3c(N4CCN(CC(=O)Nc5nccs5)CC4)c(Cl)cnc3[nH]2)cc1,,IC50 (Cytochrome P450 2A6): > 10 µM; IC50 (Cytochrome P450 2D6): > 10 µM; IC50 (Aurora kinase C): 227 nM; IC50 (Cytochrome P450 2C9): 10 µM; GI50 (HeLa): 200 nM; IC50 (Cytochrome P450 1A2): > 10 µM; IC50 (Cytochrome P450 2C19): > 10 µM; remaining at 0.5 h [3]: 75%; GI50 (HCT-116): 350 nM; IC50 (Aurora kinase B): 198 nM
COc1cccc(-c2nc3ncccc3[nH]2)c1,16,
CN(C)c1ccc(-c2nc3c(N4CCN(CC(=O)Nc5nccs5)CC4)ccnc3[nH]2)cc1,0.87,
CN(C)c1ccc(-c2nc3cc(-c4cccnc4)cnc3[nH]2)cc1,,inhibition [2]: 28%
Cc1ccnc2nc(-c3ccc(N(C)C)cc3)[nH]c12,7,
CC(=O)c1cccc(-c2cnc3[nH]c(-c4ccc(N(C)C)cc4)nc3c2)c1,9,
COc1cc2ncnc(N3CCN(C(C)c4ccccc4)CC3)c2cc1OC (stereo not given),25,
N#Cc1ccc(-c2nc3cccnc3[nH]2)cc1,,inhibition [2]: 38%
CN(C)c1ccc(-c2nc3cc(-c4cccc(O)c4)cnc3[nH]2)cc1,,inhibition [2]: 31%
COc1ccc(-c2cnc3nc(-c4ccc(N(C)C)cc4)[nH]c3c2)cc1,20,
CCn1c(-c2ccc(N(C)C)cc2)nc2cccnc21,,inhibition [1]: 26%
COc1cc2ncnc(N3CCN(Cc4cccc5ccccc45)CC3)c2cc1OC,9.6,

# Second part, led by results:
IC50 (Aurora kinase A) [µM],SMILES,also measured
0.49,CN(C)c1ccc(-c2nc3ncc(Br)cc3[nH]2)cc1,
35,COc1cc2ncnc(N3CCN(CCOc4ccccc4)CC3)c2cc1OC,
98,COc1cc2ncnc(N3CCN(CC(=O)N4CCCC4)CC3)c2cc1OC,
76,COc1cc2ncnc(N3CCN(CCc4ccccc4)CC3)c2cc1OC,
4.4,c1cnc2nc(-c3ccc(C4CCCCN4)cc3)[nH]c2c1 (stereo not given),
4.3,CN(C)c1ccc(-c2nc3cccnc3[nH]2)cc1,
6.6,COc1ccc(-c2nc3ncccc3[nH]2)cc1,
40,COc1cc2ncnc(N3CCN(Cc4ccc(F)cc4)CC3)c2cc1OC,
4.6,c1cnc2nc(-c3ccc(N4CCCC4)cc3)[nH]c2c1,
29,COc1ccccc1-c1nc2ccc[nH]c-2n1,
2.4,CN(C)c1ccc(-c2nc3c(Cl)ccnc3[nH]2)cc1,
5.9,COc1cc2ncnc(N3CCN(CC(=O)Nc4nccs4)CC3)c2cc1OC,
0.25,CN(C)c1ccc(-c2nc3ncc(Cl)c(Cl)c3[nH]2)cc1,
18,CN(C)c1ccc(-c2nc3ncc(-c4cccc(O)c4)cc3[nH]2)cc1,
